Experimental data reported in ChEMBL document CHEMBL1152521, “Synthesis and biological evaluation of radioiodinated 2,5-diphenyl-1,3,4-oxadiazoles for detecting beta-amyloid plaques in the brain” (Bioorg Med Chem, 2009).
Each block holds one compound with its values, some of them ahead of it. Calls of active or inactive are those of the source. No cut-off for these calls is given here.

Columns and labels:
Stomach [1] = assay: Biodistribution in ddY mouse stomach assessed per organ at 0.2 to 0.4 uCi, iv after 30 mins post-injection by gamma counting; assay type: ADME, organism-based; details: in vivo, 0.5 h
Summary of the method: (§1)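 Normal ddY mice (5-week-old, 22-25 g) were injected by tail vein with 0.2–0.4 μCi of 125I ligand in saline (100 μL) containing 10 μL ethanol. At 2, 10, 30 or 60 min the stomach was removed and gamma counted. Values are % injected dose per organ, mean (SD) of 4-6 animals.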

Spleen [2] = assay: Biodistribution in ddY mouse spleen at 0.2 to 0.4 uCi, iv after 2 mins post-injection by gamma counting; assay type: ADME, organism-based; details: in vivo
Summary of the method: (§2)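 Normal ddY mice (5-week-old, 22-25 g) received 0.2–0.4 μCi of the 125I-labelled agent by tail-vein injection in 100 μL saline containing 10 μL ethanol. Animals were killed at 2, 10, 30 or 60 min, and organs were removed, weighed and gamma counted. Values are % injected dose per gram, mean (SD) of 4-6 animals.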

Stomach [3] = assay: Biodistribution in ddY mouse stomach assessed per organ at 0.2 to 0.4 uCi, iv after 60 mins post-injection by gamma counting; assay type: ADME, organism-based; details: in vivo, 1 h; summary of the method: as §1
Pancreas [4] = assay: Biodistribution in ddY mouse pancreas at 0.2 to 0.4 uCi, iv after 30 mins post-injection by gamma counting; assay type: ADME, organism-based; details: in vivo, 0.5 h; summary of the method: as §2
Blood [5] = assay: Biodistribution in ddY mouse blood at 0.2 to 0.4 uCi, iv after 2 mins post-injection by gamma counting; assay type: ADME, organism-based; details: in vivo; summary of the method: as §2
Intestine [6] = assay: Biodistribution in ddY mouse intestine at 0.2 to 0.4 uCi, iv after 10 mins post-injection by gamma counting; assay type: ADME, organism-based; details: in vivo; summary of the method: as §2
Brain [7] = assay: Biodistribution in ddY mouse brain at 0.2 to 0.4 uCi, iv after 10 mins post-injection by gamma counting; assay type: ADME, organism-based; details: in vivo; summary of the method: as §2
Intestine [8] = assay: Biodistribution in ddY mouse intestine at 0.2 to 0.4 uCi, iv after 60 mins post-injection by gamma counting; assay type: ADME, organism-based; details: in vivo, 1 h; summary of the method: as §2
Stomach [9] = assay: Biodistribution in ddY mouse stomach assessed per organ at 0.2 to 0.4 uCi, iv after 10 mins post-injection by gamma counting; assay type: ADME, organism-based; details: in vivo; summary of the method: as §1
Blood [10] = assay: Biodistribution in ddY mouse blood at 0.2 to 0.4 uCi, iv after 60 mins post-injection by gamma counting; assay type: ADME, organism-based; details: in vivo, 1 h; summary of the method: as §2
Spleen [11] = assay: Biodistribution in ddY mouse spleen at 0.2 to 0.4 uCi, iv after 30 mins post-injection by gamma counting; assay type: ADME, organism-based; details: in vivo, 0.5 h; summary of the method: as §2
Brain [12] = assay: Biodistribution in ddY mouse brain at 0.2 to 0.4 uCi, iv after 60 mins post-injection by gamma counting; assay type: ADME, organism-based; details: in vivo, 1 h; summary of the method: as §2
Kidney [13] = assay: Biodistribution in ddY mouse kidney at 0.2 to 0.4 uCi, iv after 60 mins post-injection by gamma counting; assay type: ADME, organism-based; details: in vivo, 1 h; summary of the method: as §2
Intestine [14] = assay: Biodistribution in ddY mouse intestine at 0.2 to 0.4 uCi, iv after 30 mins post-injection by gamma counting; assay type: ADME, organism-based; details: in vivo, 0.5 h; summary of the method: as §2
Stomach [15] = assay: Biodistribution in ddY mouse stomach assessed per organ at 0.2 to 0.4 uCi, iv after 2 mins post-injection by gamma counting; assay type: ADME, organism-based; details: in vivo; summary of the method: as §1
Liver [16] = assay: Biodistribution in ddY mouse liver at 0.2 to 0.4 uCi, iv after 30 mins post-injection by gamma counting; assay type: ADME, organism-based; details: in vivo, 0.5 h; summary of the method: as §2
Heart [17] = assay: Biodistribution in ddY mouse heart at 0.2 to 0.4 uCi, iv after 2 mins post-injection by gamma counting; assay type: ADME, organism-based; details: in vivo; summary of the method: as §2
Heart [18] = assay: Biodistribution in ddY mouse heart at 0.2 to 0.4 uCi, iv after 60 mins post-injection by gamma counting; assay type: ADME, organism-based; details: in vivo, 1 h; summary of the method: as §2
Brain [19] = assay: Biodistribution in ddY mouse brain at 0.2 to 0.4 uCi, iv after 2 mins post-injection by gamma counting; assay type: ADME, organism-based; details: in vivo; summary of the method: as §2
Brain [20] = assay: Biodistribution in ddY mouse brain at 0.2 to 0.4 uCi, iv after 30 mins post-injection by gamma counting; assay type: ADME, organism-based; details: in vivo, 0.5 h; summary of the method: as §2
Spleen [21] = assay: Biodistribution in ddY mouse spleen at 0.2 to 0.4 uCi, iv after 60 mins post-injection by gamma counting; assay type: ADME, organism-based; details: in vivo, 1 h; summary of the method: as §2
Spleen [22] = assay: Biodistribution in ddY mouse spleen at 0.2 to 0.4 uCi, iv after 10 mins post-injection by gamma counting; assay type: ADME, organism-based; details: in vivo; summary of the method: as §2
Kidney [23] = assay: Biodistribution in ddY mouse kidney at 0.2 to 0.4 uCi, iv after 10 mins post-injection by gamma counting; assay type: ADME, organism-based; details: in vivo; summary of the method: as §2
Pancreas [24] = assay: Biodistribution in ddY mouse pancreas at 0.2 to 0.4 uCi, iv after 2 mins post-injection by gamma counting; assay type: ADME, organism-based; details: in vivo; summary of the method: as §2
Kidney [25] = assay: Biodistribution in ddY mouse kidney at 0.2 to 0.4 uCi, iv after 30 mins post-injection by gamma counting; assay type: ADME, organism-based; details: in vivo, 0.5 h; summary of the method: as §2
Liver [26] = assay: Biodistribution in ddY mouse liver at 0.2 to 0.4 uCi, iv after 2 mins post-injection by gamma counting; assay type: ADME, organism-based; details: in vivo; summary of the method: as §2
Liver [27] = assay: Biodistribution in ddY mouse liver at 0.2 to 0.4 uCi, iv after 60 mins post-injection by gamma counting; assay type: ADME, organism-based; details: in vivo, 1 h; summary of the method: as §2
Pancreas [28] = assay: Biodistribution in ddY mouse pancreas at 0.2 to 0.4 uCi, iv after 60 mins post-injection by gamma counting; assay type: ADME, organism-based; details: in vivo, 1 h; summary of the method: as §2
Liver [29] = assay: Biodistribution in ddY mouse liver at 0.2 to 0.4 uCi, iv after 10 mins post-injection by gamma counting; assay type: ADME, organism-based; details: in vivo; summary of the method: as §2
Blood [30] = assay: Biodistribution in ddY mouse blood at 0.2 to 0.4 uCi, iv after 10 mins post-injection by gamma counting; assay type: ADME, organism-based; details: in vivo; summary of the method: as §2
Intestine [31] = assay: Biodistribution in ddY mouse intestine at 0.2 to 0.4 uCi, iv after 2 mins post-injection by gamma counting; assay type: ADME, organism-based; details: in vivo; summary of the method: as §2
Heart [32] = assay: Biodistribution in ddY mouse heart at 0.2 to 0.4 uCi, iv after 10 mins post-injection by gamma counting; assay type: ADME, organism-based; details: in vivo; summary of the method: as §2
Heart [33] = assay: Biodistribution in ddY mouse heart at 0.2 to 0.4 uCi, iv after 30 mins post-injection by gamma counting; assay type: ADME, organism-based; details: in vivo, 0.5 h; summary of the method: as §2
Kidney [34] = assay: Biodistribution in ddY mouse kidney at 0.2 to 0.4 uCi, iv after 2 mins post-injection by gamma counting; assay type: ADME, organism-based; details: in vivo; summary of the method: as §2
Pancreas [35] = assay: Biodistribution in ddY mouse pancreas at 0.2 to 0.4 uCi, iv after 10 mins post-injection by gamma counting; assay type: ADME, organism-based; details: in vivo; summary of the method: as §2
Blood [36] = assay: Biodistribution in ddY mouse blood at 0.2 to 0.4 uCi, iv after 30 mins post-injection by gamma counting; assay type: ADME, organism-based; details: in vivo, 0.5 h; summary of the method: as §2
[37] = Octanol-phosphate buffer partition coefficient, log P at pH 7.4 by gamma counting of radioactivity
[38] = Displacement of [125I]IMPY from aggregated amyloid beta (1-42) by gamma counting
Mus musculus [39] = species on record: Mus musculus; assay: Binding affinity to amyloid beta (1-42) in brain of transgenic 2576 mouse Alzheimer's model at 100 uM after 30 mins by thioflavin S staining-based fluorescence microscopic analysis
Mus musculus [40] = species on record: Mus musculus; assay: Binding affinity to amyloid beta (1-42) in normal mouse brain at 100 uM after 30 mins by thioflavin S staining-based fluorescence microscopic analysis

Drug uptake (Stomach [1]): 4.79 %ID
Drug uptake (Spleen [2]): 3.56 % ID/g
Drug uptake (Stomach [3]): 5.5 %ID
Drug uptake (Pancreas [4]): 2.5 % ID/g
Drug uptake (Blood [5]): 3.28 % ID/g
Drug uptake (Intestine [6]): 11.34 % ID/g
Drug uptake (Brain [7]): 5.93 % ID/g
Drug uptake (Intestine [8]): 16.22 % ID/g
Drug uptake (Stomach [9]): 4.73 %ID
Drug uptake (Blood [10]): 2.21 % ID/g
Drug uptake (Spleen [11]): 2.63 % ID/g
Drug uptake (Brain [12]): 1.78 % ID/g
Drug uptake (Kidney [13]): 3.81 % ID/g
Drug uptake (Intestine [14]): 12.58 % ID/g
Drug uptake (Stomach [15]): 1.4 %ID
Drug uptake (Liver [16]): 12.64 % ID/g
Drug uptake (Heart [17]): 3.99 % ID/g
Drug uptake (Heart [18]): 1.54 % ID/g
Drug uptake (Brain [19]): 2.98 % ID/g
Drug uptake (Brain [20]): 3.16 % ID/g
Drug uptake (Spleen [21]): 2.05 % ID/g
Drug uptake (Spleen [22]): 4.1 % ID/g
Drug uptake (Kidney [23]): 7.8 % ID/g
Drug uptake (Pancreas [24]): 5.32 % ID/g
Drug uptake (Kidney [25]): 5.71 % ID/g
Drug uptake (Liver [26]): 15.87 % ID/g
Drug uptake (Liver [27]): 10.01 % ID/g
Drug uptake (Pancreas [28]): 2.14 % ID/g
Drug uptake (Liver [29]): 19.12 % ID/g
Drug uptake (Blood [30]): 3.51 % ID/g
Drug uptake (Intestine [31]): 2.28 % ID/g
Drug uptake (Heart [32]): 3.55 % ID/g
Drug uptake (Heart [33]): 2.03 % ID/g
Drug uptake (Kidney [34]): 9.14 % ID/g
Drug uptake (Pancreas [35]): 4.39 % ID/g
Drug uptake (Blood [36]): 2.53 % ID/g
Compound: CN(C)c1ccc(-c2nnc(-c3ccc([125I])cc3)o2)cc1

logD [37]: 3.37
Compound: COc1ccc(-c2nc(-c3ccc(I)cc3)no2)cc1

logD [37]: 2.43
Activity (Mus musculus [39]): Active
Activity (Mus musculus [40]): inactive
Ki [38]: 20.1 nM
Compound: CN(C)c1ccc(-c2nnc(-c3ccc(I)cc3)o2)cc1

logD [37]: 3.22
Compound: CN(C)c1ccc(-c2nc(-c3ccc(I)cc3)no2)cc1

Continued, compound first:

Compound: OCCOCCOc1ccc(-c2nnc(-c3ccc(I)cc3)o2)cc1
Ki [38]: 349 nM

Compound: OCCOc1ccc(-c2nnc(-c3ccc(I)cc3)o2)cc1
Ki [38]: 282 nM

Compound: COc1ccc(-c2nnc(-c3ccc(I)cc3)o2)cc1
logD [37]: 2.58
Activity (Mus musculus [39]): Active
Ki [38]: 46.1 nM

Compound: OCCOCCOCCOc1ccc(-c2nnc(-c3ccc(I)cc3)o2)cc1
Ki [38]: 258 nM

Compound: Oc1ccc(-c2nnc(-c3ccc(I)cc3)o2)cc1
Ki [38]: 230 nM

Compound: COc1ccc(-c2nnc(-c3ccc([125I])cc3)o2)cc1
Drug uptake (Stomach [1]): 3.12 %ID
Drug uptake (Spleen [2]): 2.44 % ID/g
Drug uptake (Stomach [3]): 2.9 %ID
Drug uptake (Pancreas [4]): 0.96 % ID/g
Drug uptake (Blood [5]): 1.84 % ID/g
Drug uptake (Intestine [6]): 4.49 % ID/g
Drug uptake (Brain [7]): 2.74 % ID/g
Drug uptake (Intestine [8]): 19.85 % ID/g
Drug uptake (Stomach [9]): 1.41 %ID
Drug uptake (Blood [10]): 0.8 % ID/g
Drug uptake (Spleen [11]): 0.8 % ID/g
Drug uptake (Brain [12]): 0.36 % ID/g
Drug uptake (Kidney [13]): 2.48 % ID/g
Drug uptake (Intestine [14]): 10.06 % ID/g
Drug uptake (Stomach [15]): 0.71 %ID
Drug uptake (Liver [16]): 8.07 % ID/g
Drug uptake (Heart [17]): 4.8 % ID/g
Drug uptake (Heart [18]): 0.43 % ID/g
Drug uptake (Brain [19]): 3.75 % ID/g
Drug uptake (Brain [20]): 1.04 % ID/g
Drug uptake (Spleen [21]): 0.6 % ID/g
Drug uptake (Spleen [22]): 1.51 % ID/g
Drug uptake (Kidney [23]): 4.85 % ID/g
Drug uptake (Pancreas [24]): 4.74 % ID/g
Drug uptake (Kidney [25]): 4.36 % ID/g
Drug uptake (Liver [26]): 9.6 % ID/g
Drug uptake (Liver [27]): 4.65 % ID/g
Drug uptake (Pancreas [28]): 0.57 % ID/g
Drug uptake (Liver [29]): 12.6 % ID/g
Drug uptake (Blood [30]): 1.6 % ID/g
Drug uptake (Intestine [31]): 2.07 % ID/g
Drug uptake (Heart [32]): 1.73 % ID/g
Drug uptake (Heart [33]): 0.92 % ID/g
Drug uptake (Kidney [34]): 7.14 % ID/g
Drug uptake (Pancreas [35]): 1.98 % ID/g
Drug uptake (Blood [36]): 1.26 % ID/g
